Calls of active or inactive are those of the source. No cut-off for these calls is given here.
What was measured:
[1] = molecular target: T1, NAD-dependent protein deacetylase sirtuin-1 (Homo sapiens) (UniProt Q96EB6); test: Activation of SIRT1 expressed in HEK293 cells assessed as increase in enzyme deacetylation activity pre-incubated for 10 mins before addition of acetylated p53 peptide substrate and NAD+ by NAD+/NADH assay; type: cell-based
T1 sequence (whole entry): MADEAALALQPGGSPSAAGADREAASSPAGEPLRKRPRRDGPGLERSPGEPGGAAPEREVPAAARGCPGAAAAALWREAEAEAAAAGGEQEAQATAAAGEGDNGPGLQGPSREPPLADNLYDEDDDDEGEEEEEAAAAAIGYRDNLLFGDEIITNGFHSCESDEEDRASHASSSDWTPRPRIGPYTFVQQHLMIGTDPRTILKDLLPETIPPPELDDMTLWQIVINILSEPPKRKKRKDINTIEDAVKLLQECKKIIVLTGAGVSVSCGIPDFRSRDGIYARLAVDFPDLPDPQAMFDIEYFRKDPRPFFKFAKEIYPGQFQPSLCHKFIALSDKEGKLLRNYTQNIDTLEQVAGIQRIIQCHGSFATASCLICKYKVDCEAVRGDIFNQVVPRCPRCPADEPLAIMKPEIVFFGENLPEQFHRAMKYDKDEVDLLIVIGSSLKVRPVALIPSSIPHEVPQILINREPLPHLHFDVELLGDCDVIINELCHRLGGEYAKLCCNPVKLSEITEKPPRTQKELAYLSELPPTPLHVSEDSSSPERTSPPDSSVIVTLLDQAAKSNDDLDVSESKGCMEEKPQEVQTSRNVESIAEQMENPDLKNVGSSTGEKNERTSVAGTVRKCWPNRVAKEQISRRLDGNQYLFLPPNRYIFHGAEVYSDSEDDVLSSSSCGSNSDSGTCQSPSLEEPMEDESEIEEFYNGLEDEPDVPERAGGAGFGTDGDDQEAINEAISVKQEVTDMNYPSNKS
Outline: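 Cell-free SIRT1 (0.1 U/mL) with 10 μM NAD+ and 20 μM Ac-p53 peptide in Tris/Cl pH 8.0, NaCl, KCl, MgCl2, BSA buffer. Enzyme–compound premix 10 min at room temperature, then 6 h at ambient temperature. Stopped with NAD/NADH recycling enzyme mix containing 1 mM nicotinamide; absorbance read after 2 h. DMSO and no-enzyme controls.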

[2] = molecular target: T1, NAD-dependent protein deacetylase sirtuin-1 (Homo sapiens); test: Activation of SIRT1 expressed in HEK293 cells assessed as reduction in p53 transcriptional activity at 10 uM incubated for 12 hrs by luciferase reporter gene assay; type: cell-based
Outline: (§1)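 HEK293 cells in DMEM with 10% FBS, plated at 10^5 cells/well. After 24 h, PEI-transfected with PG13-luc (wt p53 sites), myc-p53, flag-SIRT1 and RSV-β-gal. Treated 24 h post-transfection for 12 h. Luciferase normalized to internal control. Triplicate experiments, mean ± SD.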

[3] = molecular target: T1, NAD-dependent protein deacetylase sirtuin-1 (Homo sapiens); test: Activation of SIRT1 expressed in HEK293 cells assessed as reduction in p53 transcriptional activity incubated for 12 hrs by luciferase reporter gene assay; type: cell-based; outline: as §1
[4] = molecular target: T1, NAD-dependent protein deacetylase sirtuin-1 (Homo sapiens); test: Activation of SIRT1 expressed in HEK293 cells assessed as increase in NAD to NADH ratio at 20 uM after 12 hrs by NAD+/NADH assay
[5] = molecular target: T1, NAD-dependent protein deacetylase sirtuin-1 (Homo sapiens); test: Activation of SIRT1 expressed in HEK293 cells assessed as increase in enzyme deacetylation activity at 10 uM using acetylated p53 substrate and NAD+ by bioluminescence assay; type: cell-based
Outline: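 Enzyme–compound premix 10 min, then substrate/NAD+ added and run 2 h. Quenched with LDH reagent containing nicotinamide for 1 h. Read by luciferase/FMN-oxidoreductase/decanal luminescence within 15 min. DMSO reaction as positive control, no-enzyme as blank.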

Row | Activity [1] | Activity [2] | Activity [3] | Activity [4] [%] | Activity [5] | Compound
1 | Dose-dependent effect | Active | Dose-dependent effect | > 50 | Active | COc1cc2ccc(=O)oc2c(OC)c1OC[C@@H](O)[C@](C)(O)CC[C@H]1OC1(C)C
2 | Dose-dependent effect | Active | Dose-dependent effect | > 50 | Active | COc1cc2ccc(=O)oc2c(OC)c1OC[C@@H](O)[C@](C)(O)CCC=C(C)C
3 | Dose-dependent effect | Active | Dose-dependent effect | > 50 | Active | COc1cc2ccc(=O)oc2c(OC)c1OC/C=C(\C)CCC=C(C)C
4 | Dose-dependent effect | Active | Dose-dependent effect | > 50 | Active | COc1cc2ccc(=O)oc2c(OC)c1OC[C@H](O)[C@@H](C)[C@@H]1O[C@H]1C=C(C)C

From ChEMBL document CHEMBL2069229, “Terpenylated coumarins as SIRT1 activators isolated from Ailanthus altissima” (J Nat Prod, 2012)
